M18AAP inhibitor – blocks P. falciparum M18 aspartyl aminopeptidase; inhibition, % at 7.35 µM; recombinant PfM18AAP, H-Glu-NHMec fluorogenic cleavage; 1.2% of 290,000 active;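 active = inhibition above the campaign mean inhibition over all tested compounds plus 3 SD, cut at about 28% in these data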;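 also: 0% = plate median of test compound wells and 100% = 2 mM ZnCl2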
HDAC3 inhib – inhibitors of human histone deacetylase 3 | recombinant HDAC3, fluorogenic peptide/trypsin coupled, fluorescence | inhibition, % at 8.3 µM | 0.15% of 320,000 active | AID 2718; in the data active = inhibition above about 26%, passing the limit was not always enough; inconclusive = no clear call, values can overlap the other calls
FAS-TE inh – inhibitors of human fatty acid synthase thioesterase domain. P49327. recombinant FAS-TE, OMFH fluorogenic substrate, fluorescence endpoint. inhibition, % at 15 µM. 0.67% of 360,000 active. AID 602261;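 active = compounds whose normalised, plate-corrected inhibition of enzyme fluorescence in the single-dose primary screen is 50% or more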;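 also: 0% = DMSO with enzyme and 100% = substrate without enzyme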
UCH37 DUB inh – inhibitors of human deubiquitinating enzyme UCH37; Q9Y5K5; purified proteasome/UCH37, Ub-AMC cleavage fluorescence; inhibition, % (concentration not given with the values); 0.33% of 330,000 active; AID 588478;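 active = mean inhibition over replicate wells above about 20%, limit read from the data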;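 also: 0% = compound-free wells with enzyme and 100% = wells lacking proteasome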
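Schedule: 30 min plus 25 min, room temperature / Material: human UCH37 within purified proteasomes / Technique: AMC fluorescence intensity at 355/460 nm / Buffer or medium: pH 7.4 Tris-HCl (50 mM) with ovalbumin, ATP-MgCl2, DTT / Controls: wells without proteasome as full block, compound-free enzyme plus substrate as uninhibited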
Rtt109 HAT inh – blocks Candida albicans Rtt109/Vps75 acetyltransferase activity; Q5AAJ8; purified Rtt109/Vps75, ThioGlo CoA-SH fluorescence, 4 h; inhibition, % at 34.9 µM; 0.16% of 330,000 active; AID 540336;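 active = inhibition of at least 50% in every replicate; inconclusive = best replicate reaches 50% inhibition but some replicates fall short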
ALR inh – blocks human ALR sulfhydryl oxidase activity; inhibition, % (concentration not given with the values); 3.8% of 290,000 active; P55789; purified ALR, DTT oxidation, H2O2 HRP-luminol luminescence; AID 485317;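 active = mean replicate inhibition above about 79%, with every replicate also reaching it, limit read from the data; inconclusive = only one of the two criteria met; inactive = mean below limit and not every replicate reaching it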
Active calls of the source: *; ? = inconclusive; / = no result shown. Sampled rows, rich in hits. Any-hit rate of the full collection: about 4.6%.

SMILES	M18AAP inhibitor	HDAC3 inhib	FAS-TE inh	UCH37 DUB inh	Rtt109 HAT inh	ALR inh
CCOC(=O)C1CCN(C(=S)Nc2ccccc2)CC1	4	-8	0	-2	14	-3
Nc1ccc2nc(SCC(=O)Nc3ccc(N4CCOCC4)c(Cl)c3)sc2c1	5	2	-4	3	4	99*
CC(=O)NS(=O)(=O)c1cccnc1Nc1ccc(Cl)c(Cl)c1	12	-9	5	3	3	98*
O=C1CSC(c2cccnc2)N1c1ccc(Cl)cc1 (centres undefined)	0	16	-4	6	-3	99*
CNC(=O)C1Cc2ccccc2CN1S(=O)(=O)c1ccc(OC)c(OC)c1 (centres undefined)	-1	1	-6	5	1	-31
O=C(Cc1ccccc1[N+](=O)[O-])NN=Cc1cccnc1	/	/	/	-1	/	/
O=C(CCC(=O)Nc1cccc([N+](=O)[O-])c1)NN=Cc1cccs1	/	/	/	3	/	/
CCOC(=O)c1[nH]c2ccc(C)cc2c1NC(=O)CN1CCCCC1	0	-2	-4	-9	12	98*
COCc1cc(=O)[nH]c(N=C(N)Nc2ccc(Oc3ccccc3)cc2)n1	/	/	/	1	/	/
CCOc1ccc(NC(=O)CSc2nnc(-c3ccccc3)n2N)cc1	-3	-11	3	1	4	-3
CCOC(=O)c1c(N=Cc2ccc(OC)cc2O)sc2c1CCN(C)C2	/	/	/	3	/	/
O=C(OCc1ccc(Br)cc1)c1ccncc1	-8	2	0	2	57*	-7
COc1cc(/C=C2/NC(=O)N(Cc3ccccc3F)C2=O)ccc1O	6	13	-1	-2	7	99*
O=C(CC(=O)NN=Cc1ccc(F)cc1)NCCc1ccccc1	/	/	/	3	/	/
CSc1nnc(NC(=O)c2nc(S(=O)(=O)Cc3ccccc3)ncc2Cl)s1	-25	/	5	/	-2	97*
CC(CC(=O)Nc1ccccn1)=NNC(=O)Cc1cccc2ccccc12	/	/	/	6	/	/
C=CCNC(=O)/C(C#N)=C/c1c(C)nn(-c2ccccc2)c1Cl	5	15	22	1	/	96*
CCN(CCCNC(=O)CN1C(=O)COc2ccccc21)c1ccccc1	8	3	-2	2	4	99*
CCc1ccc(-c2nc(CSCC(=O)NCCCN3CCCC3=O)c(C)o2)cc1	2	0	-6	3	1	99*
O=C1c2cccc([N+](=O)[O-])c2C(=O)N1c1ccccc1	5	1	-5	0	/	-8
COc1cc(C(=O)NN=Cc2ccc(OC(=O)N3CCOCC3)cc2)cc(OC)c1OC	/	/	/	6	/	/
Nc1nc(=S)c2ncn(C3CCCCC3)c2[nH]1	/	/	-10	9	2	/
O=S1(=O)N=C(Nc2ccc(O)cc2)c2ccccc21	1	-3	-9	5	/	99*
CCOc1ccc(S(=O)(=O)N(CC(=O)NN=Cc2cccs2)c2ccc(C)cc2)cc1	/	/	/	3	/	/
O=[N+]([O-])c1ccccc1C=NNC1=NCCCCC1	/	/	/	7	/	/
SMILES	M18AAP inhibitor	HDAC3 inhib	FAS-TE inh	UCH37 DUB inh	Rtt109 HAT inh	ALR inh
Cc1cc(SCC(=O)Nc2ccc(O)cc2)n2nc(C)c(-c3ccccc3)c2n1	2	0	5	1	-25	99*
O=C(N/C(=C\c1ccc(Cl)cc1)C(=O)N1CCOCC1)c1ccc([N+](=O)[O-])cc1	-6	-1	89*	6	7	-31
Oc1ccc(Br)cc1-c1nc2cnccn2c1NC1CCCC1	6	-5	6	-31	-46	94*
COc1ccc(OC)c(C2CC(=O)N3CN(c4ccccc4F)CSC3=C2C#N)c1 (centres undefined)	28*	?	0	6	-6	79*
CCOC(=O)C=c1sc2n(c1=O)CCN=2	/	/	/	-6	/	/
O=C(COC(=O)Cc1ccccc1[N+](=O)[O-])Nc1nnc(-c2ccccc2)o1	/	1	-1	1	56*	/
O=C(O)c1cc(NN=Cc2ccc3c(c2)OCCO3)ccc1Cl	/	/	/	9	/	/
COc1cccc(C(=O)NN=C2SCC(=O)N2CCc2ccc(OC)c(OC)c2)c1	/	/	/	1	/	/
O=[N+]([O-])c1ccccc1NCCNc1ncc(C(F)(F)F)cc1Cl	-4	2	19	4	-17	-2

High-throughput results as filed in PubChem.
